Here are results for 52 compounds from ChEMBL document CHEMBL1157570, “Development of potent and selective inhibitors of ecto-5'-nucleotidase based on an anthraquinone scaffold” (J Med Chem, 2010).

One assay concerns the target T1, 5'-nucleotidase (Rattus norvegicus, UniProt P21588).
T1 sequence (P21588 whole entry): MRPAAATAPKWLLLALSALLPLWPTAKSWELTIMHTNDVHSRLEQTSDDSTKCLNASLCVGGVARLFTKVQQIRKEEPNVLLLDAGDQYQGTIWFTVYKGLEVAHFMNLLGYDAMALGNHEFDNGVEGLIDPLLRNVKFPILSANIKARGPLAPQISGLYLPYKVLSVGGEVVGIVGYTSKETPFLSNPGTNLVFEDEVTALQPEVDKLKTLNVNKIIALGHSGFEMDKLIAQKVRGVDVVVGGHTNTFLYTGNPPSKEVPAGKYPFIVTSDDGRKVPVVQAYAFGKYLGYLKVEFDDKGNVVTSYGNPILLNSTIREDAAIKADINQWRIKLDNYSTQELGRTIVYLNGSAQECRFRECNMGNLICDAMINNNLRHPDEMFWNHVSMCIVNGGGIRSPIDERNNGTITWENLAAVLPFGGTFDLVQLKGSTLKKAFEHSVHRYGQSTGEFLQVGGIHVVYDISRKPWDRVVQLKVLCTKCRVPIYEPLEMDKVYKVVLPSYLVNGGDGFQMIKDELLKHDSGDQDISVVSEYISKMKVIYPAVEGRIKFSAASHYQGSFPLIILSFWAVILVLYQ
Kind of assay: Inhibition of rat ecto-5'-nucleotidase expressed in Sf9 cells by capillary electrophoresis method. Summed up: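 Rat eN, GST-fused, made in Sf9 cells and purified on GSH-agarose. 500 μM AMP in Hepes pH 7.4 with Mg2+/Ca2+, 37 °C for 15 min. Adenosine measured by capillary electrophoresis at 260 nm. Inhibitor at 6-8 concentrations spanning about 3 log units. […] Three experiments, each in duplicate.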

The target of assay [1] is T2, 5'-nucleotidase (Rattus norvegicus) (UniProt P21588).
T2 sequence (whole entry): T1 sequence (P21588 whole entry)
Kind of assay: Inhibition of rat ecto-5'-nucleotidase expressed in Sf9 cells at 1 mM by capillary electrophoresis method. Summed up: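 Test agent at 1 mM with 500 μM AMP in 10 mM Hepes pH 7.4, 2 mM MgCl2, 1 mM CaCl2. Incubated 15 min at 37 °C, stopped at 99 °C for 10 min. Adenosine quantified by capillary electrophoresis, UV peak area at 260 nm.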

In another assay the target is P2Y purinoceptor 4 (Homo sapiens, UniProt P51582). Kind of assay: Antagonist activity at human P2Y4 receptor expressed in astrocytoma cells assessed as inhibition of intracellular calcium mobilization. The format is functional, cell-based. Summed up: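 Astrocytoma cells stably expressing the receptor, loaded with Fura-2 AM. Cells preincubated with test agent for at least 20 min, then challenged with 1 μM UTP (P2Y2), 3 μM UTP (P2Y4) or 3 μM UDP (P2Y6). Ca2+ fluorescence read at ex 320/em 520 nm. Full curves (7-8 concentrations over 3 log units) run when inhibition exceeded 40% at 10 μM. Three experiments, each in triplicate.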
Sequence of P2Y purinoceptor 4 (P51582 whole entry): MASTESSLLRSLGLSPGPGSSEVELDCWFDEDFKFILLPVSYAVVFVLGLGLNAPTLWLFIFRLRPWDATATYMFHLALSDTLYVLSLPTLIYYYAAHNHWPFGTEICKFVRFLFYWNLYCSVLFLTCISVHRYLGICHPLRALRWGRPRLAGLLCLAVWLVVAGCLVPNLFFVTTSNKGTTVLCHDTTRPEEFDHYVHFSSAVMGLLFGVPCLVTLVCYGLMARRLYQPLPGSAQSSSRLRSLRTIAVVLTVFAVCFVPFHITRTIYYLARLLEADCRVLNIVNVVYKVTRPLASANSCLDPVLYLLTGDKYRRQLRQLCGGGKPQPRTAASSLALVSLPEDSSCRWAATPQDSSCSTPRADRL
Background: A change in cytosolic calcium serves as a functional read-out for many receptors and channels.

Take `Nc1c(S(=O)(=O)O)cc(Nc2cccc3c(S(=O)(=O)O)cccc23)c2c1C(=O)c1ccccc1C2=O`: on 5'-nucleotidase, the Ki worked out at 11.7 µM.

On 5'-nucleotidase, `Nc1cc(Nc2cc(S(=O)(=O)O)c(N)c3c2C(=O)c2ccccc2C3=O)ccc1S(=O)(=O)O` returned a Ki of 25.2 µM.

In turn, `Nc1c(S(=O)(=O)O)cc(Nc2ccccc2C(=O)O)c2c1C(=O)c1ccccc1C2=O` yielded an inhibition constant (Ki) at 5'-nucleotidase of 6.53 µM.

In assay [1], `Nc1c(S(=O)(=O)O)cc(Nc2ccccc2S(=O)(=O)O)c2c1C(=O)c1ccccc1C2=O` gave an inhibition of 14%.

As for `Nc1c(S(=O)(=O)O)cc(Nc2ccc(Oc3ccccc3)cc2)c2c1C(=O)c1ccccc1C2=O`, on 5'-nucleotidase, the inhibition constant (Ki) is 1.51 µM.

On to `Cc1cc(Nc2ccccc2)c2c(c1N)C(=O)c1ccccc1C2=O`, for which the inhibition in assay [1] was 4%.

For the compound `CCOc1ccccc1Nc1cc(S(=O)(=O)O)c(N)c2c1C(=O)c1ccccc1C2=O`, the inhibition in assay [1] turned out to be 56%.

On 5'-nucleotidase, `Cc1ccc(Nc2cc(S(=O)(=O)O)c(N)c3c2C(=O)c2ccccc2C3=O)cc1` gave a Ki of 360 µM.

Compound `Nc1c(S(=O)(=O)O)cc(Nc2ccccc2O)c2c1C(=O)c1ccccc1C2=O` showed a Ki on 5'-nucleotidase of 1.84 µM.

For `Nc1c(S(=O)(=O)O)cc(Nc2cccc(C(=O)O)c2)c2c1C(=O)c1ccccc1C2=O`, the inhibition in assay [1] came out at 26%.

In the case of `Nc1c(S(=O)(=O)O)cc(NC2CCCC2)c2c1C(=O)c1ccccc1C2=O`, the inhibition in assay [1] came out at 51%.

In assay [1], `Nc1c(S(=O)(=O)O)cc(NCc2ccccc2)c2c1C(=O)c1ccccc1C2=O` displayed an inhibition of 43%.

In the case of `Nc1c(S(=O)(=O)O)cc(Nc2ccc(C(=O)O)cc2)c2c1C(=O)c1ccccc1C2=O`, in assay [1], the inhibition was found to be 34%.

As for `Nc1ncnc2c1ncn2[C@H]1O[C@@H](COP(=O)(O)CP(=O)(O)O)[C@H](O)[C@@H]1O`, the inhibition constant Ki on 5'-nucleotidase came out at 0.00087 µM.

For the compound `Cc1ccc2ccccc2c1Nc1cc(S(=O)(=O)O)c(N)c2c1C(=O)c1ccccc1C2=O`, the affinity on 5'-nucleotidase corresponds to a Ki of 2.74 µM.

In assay [1], `Nc1c(S(=O)(=O)O)cc(Nc2cc(Cl)ccc2C(=O)O)c2c1C(=O)c1ccccc1C2=O` registered an inhibition of 27%.

For the compound `Nc1c(S(=O)(=O)O)cc(Nc2ccc(Br)cc2C(=O)O)c2c1C(=O)c1ccccc1C2=O`, the inhibition in assay [1] amounted to 56%.

On to `Nc1c(S(=O)(=O)O)cc(Nc2ccc(Nc3nc(Cl)nc(Nc4cccc(S(=O)(=O)O)c4)n3)c(S(=O)(=O)O)c2)c2c1C(=O)c1ccccc1C2=O` [RB 2], for which, at 5'-nucleotidase, affinity was put at a Ki of 3.07 µM. In addition, the IC50 on P2Y purinoceptor 4 was found to be 9.79 µM.

`Nc1c(S(=O)(=O)O)cc(Nc2ccc(F)cc2)c2c1C(=O)c1ccccc1C2=O` yielded a Ki at 5'-nucleotidase of 5.67 µM.

Turning to `Nc1c(S(=O)(=O)O)cc(Nc2cc3ccccc3c3ccccc23)c2c1C(=O)c1ccccc1C2=O`, in assay [1], the inhibition is 58%.

`Cc1cccc(Nc2cc(S(=O)(=O)O)c(N)c3c2C(=O)c2ccccc2C3=O)c1` had a Ki on 5'-nucleotidase of 12.3 µM.

In assay [1], `Cc1cccc(Nc2cc(S(=O)(=O)O)c(N)c3c2C(=O)c2ccccc2C3=O)c1C` had an inhibition of 39%.

On 5'-nucleotidase, `Nc1c(S(=O)(=O)O)cc(NC2CCCCC2)c2c1C(=O)c1ccccc1C2=O` displayed an inhibitory constant (Ki) of 1.66 µM.

The compound `Cc1ccccc1Nc1cc(S(=O)(=O)O)c(N)c2c1C(=O)c1ccccc1C2=O` registered an inhibition in assay [1] of 33%.

On 5'-nucleotidase, `Nc1c(S(=O)(=O)O)cc(Nc2ccc3cc(C(=O)O)ccc3c2)c2c1C(=O)c1ccccc1C2=O` registered a Ki of 3.43 µM.

Consider `CCOP(=O)(Cc1ccc(Nc2cc(S(=O)(=O)O)c(N)c3c2C(=O)c2ccccc2C3=O)cc1)OCC`, for which the inhibition in assay [1] is 28%.

`Nc1ccccc1Nc1cc(S(=O)(=O)O)c(N)c2c1C(=O)c1ccccc1C2=O` yielded a Ki on 5'-nucleotidase of 47 µM. In addition, the inhibition in assay [1] worked out at 47%.

With `Cc1cc(C)c(Nc2cc(S(=O)(=O)O)c(N)c3c2C(=O)c2ccccc2C3=O)c(C)c1N`, the inhibitory constant (Ki) at 5'-nucleotidase was 36 µM.

In assay [1], `Cc1ccc(C)c(Nc2cc(S(=O)(=O)O)c(N)c3c2C(=O)c2ccccc2C3=O)c1` displayed an inhibition of 26%.

For `Nc1c(S(=O)(=O)O)cc(Nc2cc(F)ccc2C(=O)O)c2c1C(=O)c1ccccc1C2=O`, the inhibition in assay [1] turned out to be 60%.

`Nc1c(S(=O)(=O)O)cc(NCCc2ccc(Cl)cc2)c2c1C(=O)c1ccccc1C2=O` had an inhibition in assay [1] of 62%.

On 5'-nucleotidase, `Nc1ccc(Nc2cc(S(=O)(=O)O)c(N)c3c2C(=O)c2ccccc2C3=O)cc1S(=O)(=O)O` yielded a Ki of 10 µM.

As for `Nc1c(S(=O)(=O)O)cc(Nc2ccc3ccccc3c2)c2c1C(=O)c1ccccc1C2=O`, affinity at 5'-nucleotidase was put at a Ki of 1.47 µM.

`Nc1c(S(=O)(=O)O)cc(Nc2cccc3cc(S(=O)(=O)O)ccc23)c2c1C(=O)c1ccccc1C2=O`: the affinity on 5'-nucleotidase, expressed as Ki, was 15.3 µM.

The compound `CC(C)Nc1cc(S(=O)(=O)O)c(N)c2c1C(=O)c1ccccc1C2=O` displayed an inhibition in assay [1] of 15%.

With `Cc1ccc(Nc2cc(S(=O)(=O)O)c(N)c3c2C(=O)c2ccccc2C3=O)c(C)c1`, the inhibition in assay [1] was 47%.

As to `Nc1c(S(=O)(=O)O)cc(Nc2ccc(Cl)cc2)c2c1C(=O)c1ccccc1C2=O`, the Ki at 5'-nucleotidase came out at 4.81 µM.

The compound `Nc1c(S(=O)(=O)O)cc(NCCc2ccccc2)c2c1C(=O)c1ccccc1C2=O` returned an inhibition in assay [1] of 53%.

For the compound `Nc1c(S(=O)(=O)O)cc(Nc2ccc(CC(=O)O)cc2)c2c1C(=O)c1ccccc1C2=O`, the inhibition in assay [1] was found to be 26%.

Turning to `Nc1c(S(=O)(=O)O)cc(Nc2ccc(S(=O)(=O)O)cc2)c2c1C(=O)c1ccccc1C2=O`, at 5'-nucleotidase, the inhibition constant Ki is 3.43 µM.

Compound `Nc1c(S(=O)(=O)O)cc(Nc2cccc3cccc(S(=O)(=O)O)c23)c2c1C(=O)c1ccccc1C2=O` registered a Ki at 5'-nucleotidase of 6.05 µM.

For the compound `Nc1c(S(=O)(=O)O)cc(Nc2cccc3cc4ccccc4cc23)c2c1C(=O)c1ccccc1C2=O`, the inhibitory constant (Ki) on 5'-nucleotidase is 2.93 µM.

In turn, `Nc1c(S(=O)(=O)O)cc(Nc2cccc3ccc(S(=O)(=O)O)cc23)c2c1C(=O)c1ccccc1C2=O` had an inhibition in assay [1] of 0%.

On to `COc1ccc(CCNc2cc(S(=O)(=O)O)c(N)c3c2C(=O)c2ccccc2C3=O)cc1OC`, for which the inhibition in assay [1] is 44%.

Turning to `COc1ccccc1Nc1cc(S(=O)(=O)O)c(N)c2c1C(=O)c1ccccc1C2=O`, in assay [1], the inhibition was determined as 9%.

In assay [1], `Nc1c(S(=O)(=O)O)cc(Nc2ccc(Nc3ccccc3)cc2)c2c1C(=O)c1ccccc1C2=O` had an inhibition of 37%.

In the case of `Nc1cc(Nc2cc(S(=O)(=O)O)c(N)c3c2C(=O)c2ccccc2C3=O)cc(C(=O)O)c1`, the inhibition in assay [1] was found to be 44%.

Consider `Nc1c(S(=O)(=O)O)cc(Nc2ccc(Cl)cc2C(=O)O)c2c1C(=O)c1ccccc1C2=O`, for which, in assay [1], the inhibition came to 52%.

On to `Nc1ccc(Nc2cc(S(=O)(=O)O)c(N)c3c2C(=O)c2ccccc2C3=O)cc1`, for which the affinity at 5'-nucleotidase, expressed as Ki, was 0.297 µM.

The compound `Nc1c(S(=O)(=O)O)cc(Nc2ccc(Br)cc2)c2c1C(=O)c1ccccc1C2=O` had a Ki at 5'-nucleotidase of 11.3 µM.

In assay [1], `Nc1cccc(Nc2cc(S(=O)(=O)O)c(N)c3c2C(=O)c2ccccc2C3=O)c1` yielded an inhibition of 31%.

In turn, `CCOc1ccc(Nc2cc(S(=O)(=O)O)c(N)c3c2C(=O)c2ccccc2C3=O)cc1` gave an inhibition in assay [1] of 31%.

By Ki is commonly meant the dissociation constant of the complex between target and ligand, obtained from inhibition or displacement. Read a high Ki as lower affinity. In general, inhibition refers to how much of the control response was suppressed. Read a high inhibition as a response far below the control. The IC50 is the midpoint of a concentration-inhibition curve.
